ChEMBL document CHEMBL1123346, “Pyrimidinones. 3. N-substituted 6-phenylpyrimidinones and pyrimidinediones with diuretic/hypotensive and antiinflammatory activity” (J Med Chem, 1986)
Values belong to the molecule of their own block, whether it stands above or below them. Activity calls are given as the source filed them.

Assays:
Rattus norvegicus [1] = assay: Blood pressure change in rats after oral administration of 50 mg/kg dose after 24 hours; assay type: functional
How it was run: (§1)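 Restrained female Sprague–Dawley rats with indwelling aortic cannulas exteriorized at the nape; direct arterial pressure via transducer, mean pressure by electrical integration of phasic pressure. Readings before and 4 and 24 h after oral dosing (carboxymethylcellulose suspension, 10 mL/kg). Value is change in mean arterial pressure, averaged over two animals.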

Rattus norvegicus [2] = assay: Blood pressure change in rats after oral administration of 50 mg/kg dose after 4 hours; assay type: functional; how it was run: as §1
Rattus norvegicus [3] = organism: Rattus norvegicus; assay: Compound was tested for diuretic activity in rats; I=Inactive; assay type: functional, organism-based; conditions: Urine
How it was run: (§2)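 Male rats (~160 g) fasted 24 h, water withheld 1.5 h, both withheld during test. Gavage 25 mL/kg 0.9% saline with 0.5% carboxymethylcellulose containing compound at 40 mg/kg; urine collected 5 h in metabolism cages. Two-stage test, T/C urine volume per stage; active if product of stage T/Cs ≥3.34.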

Rattus norvegicus [4] = assay: Compound was tested for inhibition of RPAR administered perorally at 25 mg/kg dose; I=Inactive; assay type: functional, organism-based; set-up: dose 25 mg/kg
How it was run: (§3)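 Male Wistar rats (180-200 g), 5-10/group, dosed orally (water with Tween-80 suspension) 1 h before iv sensitization with 1 mg bovine serum albumin; 24-h fasted. 60 min later subplantar challenge with 200 µg anti-BSA in left hindpaw. Paw swelling by mercury displacement plethysmography at 2 h post-challenge.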

Rattus norvegicus [5] = organism: Rattus norvegicus; assay: Diuretic activity in rats; assay type: functional, Urine; how it was run: as §2
Rattus norvegicus [6] = assay: Inhibition of RPAR administered perorally at 100 mg/kg dose; assay type: functional; conditions: route oral; how it was run: as §3
Rattus norvegicus [7] = assay: Inhibition of RPAR administered perorally at 25 mg/kg dose; assay type: functional; conditions: route oral; how it was run: as §3
Rattus norvegicus [8] = assay: Inhibition of RPAR administered perorally at 50 mg/kg dose; assay type: functional; conditions: route oral; how it was run: as §3
[9] = Potassium salt excretion in conscious rat at the dose of 0.3 mg/kg expressed as urinary excretion in treated rats/urinary excretion in control rats; assay type: ADME, organism-based, Urine; set-up: dose 0.3 mg/kg; conditions: in vivo
How it was run: (§4)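 Male rats (~160 g) fasted 24 h, water withheld 1.5 h; oral gavage of compound (0.3-100 mg/kg) in 25 mL/kg saline with 0.5% carboxymethylcellulose; 5 h urine collection in metabolism cages. Urine volume, Na+ and K+ (flame photometry) expressed as treated/control excretion ratio.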

[10] = Potassium salt excretion in conscious rat at the dose of 1.0 mg/kg expressed as urinary excretion in treated rats/urinary excretion in control rats; assay type: ADME, organism-based, Urine; set-up: dose 1 mg/kg; conditions: in vivo; how it was run: as §4
[11] = Potassium salt excretion in conscious rat at the dose of 10 mg/kg expressed as urinary excretion in treated rats/urinary excretion in control rats; assay type: ADME, organism-based, Urine; set-up: dose 10 mg/kg; conditions: in vivo; how it was run: as §4
[12] = Potassium salt excretion in conscious rat at the dose of 100 mg/kg expressed as urinary excretion in treated rats/urinary excretion in control rats; assay type: ADME, organism-based, Urine; set-up: dose 100 mg/kg; conditions: in vivo; how it was run: as §4
[13] = Potassium salt excretion in conscious rat at the dose of 3.0 mg/kg expressed as urinary excretion in treated rats/urinary excretion in control rats; assay type: ADME, organism-based, Urine; set-up: dose 3 mg/kg; conditions: in vivo; how it was run: as §4
[14] = Potassium salt excretion in conscious rat at the dose of 30 mg/kg expressed as urinary excretion in treated rats/urinary excretion in control rats; assay type: ADME, organism-based, Urine; set-up: dose 30 mg/kg; conditions: in vivo; how it was run: as §4
[15] = Sodium salt excretion in conscious rat at the dose of 0.3 mg/kg expressed as urinary excretion in treated rats/urinary excretion in control rats; assay type: ADME, organism-based, Urine; set-up: dose 0.3 mg/kg; conditions: in vivo; how it was run: as §4
[16] = Sodium salt excretion in conscious rat at the dose of 1.0 mg/kg expressed as urinary excretion in treated rats/urinary excretion in control rats; assay type: ADME, organism-based, Urine; set-up: dose 1 mg/kg; conditions: in vivo; how it was run: as §4
[17] = Sodium salt excretion in conscious rat at the dose of 10 mg/kg expressed as urinary excretion in treated rats/urinary excretion in control rats; assay type: ADME, organism-based, Urine; set-up: dose 10 mg/kg; conditions: in vivo; how it was run: as §4
[18] = Sodium salt excretion in conscious rat at the dose of 100 mg/kg expressed as urinary excretion in treated rats/urinary excretion in control rats; assay type: ADME, organism-based, Urine; set-up: dose 100 mg/kg; conditions: in vivo; how it was run: as §4
[19] = Sodium salt excretion in conscious rat at the dose of 3.0 mg/kg expressed as urinary excretion in treated rats/urinary excretion in control rats; assay type: ADME, organism-based, Urine; set-up: dose 3 mg/kg; conditions: in vivo; how it was run: as §4
[20] = Sodium salt excretion in conscious rat at the dose of 30 mg/kg expressed as urinary excretion in treated rats/urinary excretion in control rats; assay type: ADME, organism-based, Urine; set-up: dose 30 mg/kg; conditions: in vivo; how it was run: as §4
Rattus norvegicus [21] = assay: Compound was tested for urinary volume excretion in conscious rat at the dose of 0.3 mg/kg expressed as urinary excretion in treated rats/urinary excretion in control rats; assay type: ADME, organism-based, Urine; set-up: dose 0.3 mg/kg; conditions: in vivo; how it was run: as §4
Rattus norvegicus [22] = assay: Compound was tested for urinary volume excretion in conscious rat at the dose of 1.0 mg/kg expressed as urinary excretion in treated rats/urinary excretion in control rats; assay type: ADME, organism-based, Urine; set-up: dose 1 mg/kg; conditions: in vivo; how it was run: as §4
Rattus norvegicus [23] = assay: Compound was tested for urinary volume excretion in conscious rat at the dose of 10 mg/kg expressed as urinary excretion in treated rats/urinary excretion in control rats; assay type: ADME, organism-based, Urine; set-up: dose 10 mg/kg; conditions: in vivo; how it was run: as §4
Rattus norvegicus [24] = assay: Compound was tested for urinary volume excretion in conscious rat at the dose of 100 mg/kg expressed as urinary excretion in treated rats/urinary excretion in control rats; assay type: ADME, organism-based, Urine; set-up: dose 100 mg/kg; conditions: in vivo; how it was run: as §4
Rattus norvegicus [25] = assay: Compound was tested for urinary volume excretion in conscious rat at the dose of 3.0 mg/kg expressed as urinary excretion in treated rats/urinary excretion in control rats; assay type: ADME, organism-based, Urine; set-up: dose 3 mg/kg; conditions: in vivo; how it was run: as §4
Rattus norvegicus [26] = assay: Compound was tested for urinary volume excretion in conscious rat at the dose of 30 mg/kg expressed as urinary excretion in treated rats/urinary excretion in control rats; assay type: ADME, organism-based, Urine; set-up: dose 30 mg/kg; conditions: in vivo; how it was run: as §4

SMILES: Cn1c(=O)cc(-c2ccccc2)[nH]c1=O
MABP change (Rattus norvegicus [1]): 6 mmHg | MABP change (Rattus norvegicus [2]): 0 mmHg

SMILES: Nc1nc(O)cc(-c2ccccc2)n1
Diuretic activity (Rattus norvegicus [3]): inactive | inhibition (Rattus norvegicus [4]): inactive

SMILES: CN(C)c1nc(O)c(Br)c(-c2ccccc2)n1
MABP change (Rattus norvegicus [1]): 2 mmHg | MABP change (Rattus norvegicus [2]): 1 mmHg

K+ excretion [9]: 1.1 | K+ excretion [10]: 1.1 | K+ excretion [11]: 1.4 | K+ excretion [12]: 1.6 | K+ excretion [13]: 1.2 | K+ excretion [14]: 2.1 | Na+ excretion [15]: 1.1 | Na+ excretion [16]: 1.2 | Na+ excretion [17]: 1.9 | Na+ excretion [18]: 2.7 | Na+ excretion [19]: 1.6 | Na+ excretion [20]: 2.4 | Urinary volume (Rattus norvegicus [21]): 1.3 | Urinary volume (Rattus norvegicus [22]): 1.4 | Urinary volume (Rattus norvegicus [23]): 2.2 | Urinary volume (Rattus norvegicus [24]): 2 | Urinary volume (Rattus norvegicus [25]): 1.6 | Urinary volume (Rattus norvegicus [26]): 2.7
SMILES: Cn1c(N)nc(-c2ccccc2)c(I)c1=O
Diuretic activity (Rattus norvegicus [5]): 4.46 | inhibition in vivo at 100 mg/kg (Rattus norvegicus [6]): 79% | inhibition in vivo at 25 mg/kg (Rattus norvegicus [7]): 18% | inhibition in vivo at 50 mg/kg (Rattus norvegicus [8]): 30% | MABP change (Rattus norvegicus [1]): -13 mmHg | MABP change (Rattus norvegicus [2]): -6 mmHg

SMILES: C=CCn1c(N)nc(-c2ccccc2)c(I)c1=O
Diuretic activity (Rattus norvegicus [5]): 5.09 | MABP change (Rattus norvegicus [1]): -10 mmHg | MABP change (Rattus norvegicus [2]): -6 mmHg

SMILES: N=C(N)NCCN1CCCCCCC1 [GUANETHIDINE]
MABP change (Rattus norvegicus [1]): 9 mmHg | MABP change (Rattus norvegicus [2]): -16 mmHg

K+ excretion [9]: 1.1 | K+ excretion [10]: 1 | K+ excretion [11]: 1.3 | K+ excretion [12]: 1.3 | K+ excretion [13]: 1.1 | K+ excretion [14]: 1.5 | Na+ excretion [15]: 1.1 | Na+ excretion [16]: 1.3 | Na+ excretion [17]: 2.3 | Na+ excretion [18]: 2.8 | Na+ excretion [19]: 1.5 | Na+ excretion [20]: 2.9 | Urinary volume (Rattus norvegicus [21]): 1.1 | Urinary volume (Rattus norvegicus [22]): 1.2 | Urinary volume (Rattus norvegicus [23]): 2.5 | Urinary volume (Rattus norvegicus [24]): 2.7 | Urinary volume (Rattus norvegicus [25]): 1.3 | Urinary volume (Rattus norvegicus [26]): 2.6
SMILES: Nc1nc(=O)c(Br)c(-c2ccccc2)[nH]1 [BROPIRIMINE]
Diuretic activity (Rattus norvegicus [5]): 7.41 | inhibition in vivo at 100 mg/kg (Rattus norvegicus [6]): 44% | inhibition in vivo at 25 mg/kg (Rattus norvegicus [7]): 13% | inhibition in vivo at 50 mg/kg (Rattus norvegicus [8]): 31% | MABP change (Rattus norvegicus [1]): -22 mmHg | MABP change (Rattus norvegicus [2]): 0 mmHg

SMILES: CN(C)c1nc(O)c(I)c(-c2ccccc2)n1
MABP change (Rattus norvegicus [1]): 2 mmHg | MABP change (Rattus norvegicus [2]): 1 mmHg

SMILES: N=C(N)Nc1nc(O)c(Br)c(-c2ccccc2)n1
MABP change (Rattus norvegicus [1]): -1 mmHg | MABP change (Rattus norvegicus [2]): -2 mmHg

SMILES: Oc1nc(O)c(I)c(-c2ccccc2)n1
Diuretic activity (Rattus norvegicus [5]): 5.43 | inhibition in vivo at 100 mg/kg (Rattus norvegicus [6]): 48% | inhibition in vivo at 50 mg/kg (Rattus norvegicus [8]): 41% | MABP change (Rattus norvegicus [1]): 11 mmHg | MABP change (Rattus norvegicus [2]): 7 mmHg

SMILES: Cn1c(=O)[nH]c(-c2ccccc2)c(I)c1=O
MABP change (Rattus norvegicus [1]): 4 mmHg | MABP change (Rattus norvegicus [2]): 1 mmHg

SMILES: Cn1c(-c2ccccc2)c(Br)c(=O)n(C)c1=O
inhibition in vivo at 100 mg/kg (Rattus norvegicus [6]): 59% | inhibition in vivo at 50 mg/kg (Rattus norvegicus [8]): 36%

SMILES: Cn1c(=O)[nH]c(-c2ccccc2)c(Br)c1=O
MABP change (Rattus norvegicus [1]): 6 mmHg | MABP change (Rattus norvegicus [2]): -1 mmHg
